Test results reported in ChEMBL document CHEMBL4513216, “Probing the Open Global Health Chemical Diversity Library for Multistage-Active Starting Points for Next-Generation Antimalarials” (ACS Infect Dis, 2020).

Experiment: Toxicity liver stage against HepG2, at 10uM
Assay type: cell-based
Design: test concentration 10 uM, cell line HepG2-A16-CD81EGFP
Details: human, HepG2-A16-CD81EGFP cells; read-out: INHIBITION
In short: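 Uninfected HepG2-A16-CD81EGFP cells, 3 × 10^3 per well, 1536-well, plated on prespotted compound at 10 μM final, parasite-free screening media added to match infected plates; puromycin 10 μM positive, DMSO 0.5% negative; run in parallel with 48 h PbLuc assay at 37 °C, 5% CO2; viability by CellTiter-Glo luminescence, normalized to controls.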

Structure (SMILES)	cytotoxicity at 10 µM [%]
Cc1c(C(=O)O)sc2nc(C(F)(F)F)ccc12	1.5
Cc1nc(C(=O)Nc2cccnc2)c(C(C)C)s1	-2.36
CC(C)CNC(=O)C1CC(=O)N(c2n[nH]c3ccccc23)C1 (stereo unspecified)	-11.6
O=C(c1ccno1)N1CC2(CCC(C(=O)N3CCCC3)O2)C1 (stereo unspecified)	-157
Cc1ccc(CN2CC[C@H]3C(=O)N(c4cccnc4)CCO[C@H]3C2)o1	7.8
COCC1c2nnn(CC3CC3)c2CCN1C(=O)c1cc(C)[nH]c1C (stereo unspecified)	-140
Cc1noc(C)c1CN1CC2(CCN(C(=O)c3cc[nH]n3)C2)CC1=O (stereo unspecified)	12.2
Cc1nc(CN2CCO[C@H]3CN(C(=O)c4ccncc4)C[C@H]32)cs1	-146
O=C(O)C1CCN(C(=O)CCn2ccc3cc(Br)ccc32)CC1	15.5
Cc1cccc(-c2cc(C(=O)O)sn2)c1	-0.475
CS(=O)(=O)N1CCC(Oc2cnccn2)CC1	0.097
Cn1cc(C2CC(=O)NC23CCN(c2ncc(F)cn2)CC3)cn1 (stereo unspecified)	-5.39
CCn1nc(C)c(NC(=O)c2cc(NC(=O)C(C)C)n(C)n2)c1C	0.568
CN1CCN(C(=O)c2cc(-c3cccs3)cs2)CC1	3.51
Cc1nc(C(Cc2ccsc2)NC(=O)CCN2CCOCC2)sc1C (stereo unspecified)	7.04
CC(C)CCNC(=O)C1CCCN1C(=O)Nc1cccc(F)c1 (stereo unspecified)	-1.04
C[C@]1(O)CCN(Cc2ncccc2F)C[C@@H]1Oc1ccccc1	-21.4
Cc1cc2c(=O)n3c(nc2s1)CCN(C(=O)c1cnn(C)c1)CC3	-1.94
Cc1cccc(C(=O)NCCS(=O)(=O)Cc2ccccc2)c1	-7.43
Cc1nc2cc(F)ccc2cc1C(=O)N1CCN(CC(C)O)CC1 (stereo unspecified)	2.49
CN1CCOC(CNCc2cnc(C(C)(C)C)s2)C1 (stereo unspecified)	-2.87
Cc1nc(C)c(C(=O)N2CCc3ccc(F)cc3C2C)o1 (stereo unspecified)	-1.65
Cc1nc(C)n(CC2CCCN2c2ncnc3sc(C)c(C)c23)n1 (stereo unspecified)	21.4

Structure (SMILES)	cytotoxicity at 10 µM [%]
CCCN(CC(=O)NC)C(=O)c1ccc(-c2nc(C)cs2)cc1	-20.8
Cn1cc(N2CCN(c3ccc(C#N)c(Cl)c3)CC2=O)cn1	-3.81
N#Cc1ccc(CN2CCC(CN3CCOCC3)C2)cc1 (stereo unspecified)	-7.01
N#CC1(NC(=O)c2c(F)ccc(OC(F)F)c2F)CCOCC1	-8.29
O=C(NCCCN1CCOCC1)C(OC1CCCC1)c1ccccc1 (stereo unspecified)	-5.95
CC(C)(C)[S+]([O-])CCNC(=O)c1csc(NC2CC2)n1 (stereo unspecified)	13.4
O=C(NCCNC(=O)c1ccc(Cl)cc1)NCCn1cccc1	5.95
CC(=O)c1c(F)cccc1NC1CCN(S(=O)(=O)C2CC2)CC1	12.5
CN1CCN(C(=O)NCCNc2ncccn2)Cc2ccccc21	-4.47
CC(NC(=O)NCCCn1cccn1)c1ccccn1 (stereo unspecified)	-11.5
O=C(CCNS(=O)(=O)c1ccc(Cl)cc1)NCc1ccoc1	-11.8
CCN(Cc1nc2c(cnn2C)c(=O)[nH]1)c1ccccc1C	2.78
CN(Cc1ccncc1)C(=O)c1ccc(F)c(NS(C)(=O)=O)c1	-0.453
CN(C(=O)CNC(=O)CC(C)(C)C)C1CCN(c2ccccn2)CC1	13.9
Cn1cc(C(C)(O)CNC(=O)c2ccc(Br)s2)cn1 (stereo unspecified)	-52.7
O=C(CNc1cc2c(cc1Br)OCCO2)NC1CCS(=O)(=O)C1 (stereo unspecified)	6.43
N#Cc1cc(N2CCC(CS(N)(=O)=O)CC2)nc2ccccc12	-6.03
COCCN(Cc1ccco1)Cc1nc(-c2ccccc2C)no1	6.72
COCCN(c1ccncc1)S(=O)(=O)c1cc(C)c(F)cc1F	-6.54
CCS(=O)(=O)CC(=O)Nc1cccc2c1CN(CC(C)C)C2	2.25
CS(=O)(=O)N(Cc1ccon1)c1cccc(Br)c1	7.57
Cc1oc(-c2cccs2)nc1C(=O)N(C)C1(C#N)CCC1	5.09
CC(O)CN1CCC(CN(C)Cc2ccc(C#N)cc2F)CC1 (stereo unspecified)	-1.87

Structure (SMILES)	cytotoxicity at 10 µM [%]
COc1ccccc1NC(=O)NCCCC(=O)Nc1cn[nH]c1	-9.55
Cc1[nH]ncc1C(=O)N(CC(C)C)CC(O)c1ccc(F)cc1 (stereo unspecified)	-1.61
Cc1nc(S(=O)(=O)N2CCSC3(CCCCC3)C2)cn1C	-9.2
COC(C)(C)c1noc(C2(C#N)CCCC2)n1	-5.11
CCCNC(=O)NC(=O)CNc1c(F)cccc1N1CCCC1	0.266
COc1ccccc1N(C)Cc1nc2c(cnn2C)c(=O)[nH]1	-8.48
O=C(Nc1ccc(N2CCCC2)nc1)N1CCc2sccc2C1	-16.6
Cc1c(CC(=O)N2CCN(CC(F)(F)F)CC2)nnn1-c1ccccc1	-14.8
CC1CCN(CCNC(=O)c2ccccc2N2CCOCC2)CC1	-6.05
COc1ncccc1C(=O)N1CCn2c(COCC3CC3)cnc2C1C (stereo unspecified)	-1.03
CN1CCN(C(=O)N2CC[C@@](O)(c3ccccc3)[C@H]3CCCC[C@@H]32)CC1	-9.67
CC(C)N(CCO)C(=O)C1CCC(=O)N(Cc2ccc(Cl)cc2)C1 (stereo unspecified)	-4.9
NCCO[C@H]1C[C@@H](O)C12CCN(C(=O)COc1cccc(Cl)c1)CC2	-4.32
CCN1CCC(c2nnc(CN3CCCC3)n2C2CC2)CC1	-7.3
CCC(=O)N1CCc2[nH]cnc2C12CCN(CC1CCOC1)CC2 (stereo unspecified)	-0.264
Cc1nn(C)c2nc(N3CCCCC3c3ccc(F)cc3)sc12 (stereo unspecified)	-7.88
CSCCC(=O)N1CCCCC1CCn1cccn1 (stereo unspecified)	-1.94
CN(Cc1cc(C(C)(C)C)n[nH]1)C(=O)c1cn2ccsc2n1	-12.6
Cc1nc(N(C)C)nc(N2CCC3(CC2)CNC(=O)O3)c1C	14.9
CN(C)Cc1nnc(C2CCN(c3ncccn3)CC2)n1C1CC1	-1.26
CCn1c(N)nc2cc(C(=O)NCCc3nnc(C)s3)cnc21	-2.46
Cc1ccc(C2(O)CCN(C(=O)c3sccc3S(N)(=O)=O)CC2)nc1	-3.3
Cc1ccc2cc(C3(O)CCN(C)CC3)ccc2n1	-0.432

Structure (SMILES)	cytotoxicity at 10 µM [%]
COc1nc2c(cc1C(=O)N(C)Cc1noc3c1CCCC3)CCC2	0.224
O=C(c1ncccc1O)N1CCc2c(nc(-c3ccncc3)[nH]c2=O)C1	-0.918
CN(CC(=O)N1CCOCC(CO)C1)Cc1ccc(F)cc1 (stereo unspecified)	-2.82
COc1ccc2c(C)c(C(=O)N3CCC(NC(C)=O)C3)oc2c1 (stereo unspecified)	7.72
CC(C)N(C)S(=O)(=O)c1ccc2c(c1)CCN(C(=O)c1ccccn1)C2	10.3
CCn1ccnc1CN(C)C1CCCN(Cc2ccccc2F)C1 (stereo unspecified)	4.77
CC(C)N1CC(C(=O)N2CCC(Oc3ccccc3Cl)CC2)CC1=O (stereo unspecified)	-3.21
Cc1nn(C)cc1Cn1c(=O)c(C)nc2ccccc21	-1.21
COc1ccc(C(=O)N2CCC(C3CCN(c4ncccn4)CC3)C2)o1 (stereo unspecified)	-12.5
CN(Cc1ccc2nsnc2c1)C(=O)CCc1cc2n(n1)CCCNC2	-4.62
O=C(O)C1(O)CCN(c2ccc3cccc(Cl)c3n2)CC1	4.57
O=C(c1cccnc1N1CCCCC1)N1CCCC(n2cccn2)C1 (stereo unspecified)	-0.438
Cc1nc(CN2CCCC(N(C)CCCc3ccccc3)C2)no1 (stereo unspecified)	-0.704
O=C(NC1CC1)N1CCN(c2cnccn2)CC1	-7.39
COc1ncccc1CNC(=O)c1cnccn1	-8.77
CC(C)(C)NC(=O)CCOc1cccc(F)c1	-4.95
CSC(C)C(=O)NCc1ccnc(N2CCN(C)CC2)c1 (stereo unspecified)	-15.3
CN(C)CC(=O)N1CCN(CC(O)c2ccc(F)cc2)CC1 (stereo unspecified)	-9.11
Clc1snnc1CN1CCCC1Cn1cncn1 (stereo unspecified)	-20.7
Cc1cc(C)n(C2CCCN(C(=O)CCOc3ccccc3F)C2)n1 (stereo unspecified)	-6.19
COc1cc(S(=O)(=O)N2CCc3ccc(Cl)cc32)cc(C(=O)O)c1OC	-1.34
CCn1cnnc1CNC(=O)N1CCC(CN2CCOCC2)CC1	-7
CC(Cc1cccc(Cl)c1)NC(=O)Nc1cnn(CC(N)=O)c1 (stereo unspecified)	-15

Structure (SMILES)	cytotoxicity at 10 µM [%]
Cc1ccc(-c2nc(CC(=O)N3CCN(c4cnccn4)CC3)cs2)o1	-13
CCc1nc(CN2CCCN(CC(O)c3ccccc3)CC2)no1 (stereo unspecified)	-14
CC(NC(=O)NCCCN(C(C)C)S(C)(=O)=O)c1ccncc1 (stereo unspecified)	-14.9
CN(C)c1ccc(CNC(=O)NCCc2cccs2)cn1	-2.8
Cc1cn2nc(N3CCCC3Cn3cccn3)sc2n1 (stereo unspecified)	-18.1
Cc1ccc(N2CCCC(NCc3ccc(Cl)o3)C2)nn1 (stereo unspecified)	-6.83
O=C(Cc1ccc2c(c1)OCO2)N1CCN(c2cnccn2)CC1	-5.51
O=C(CCC1CCCO1)NS(=O)(=O)c1ccc(Cl)cc1 (stereo unspecified)	-9.36
c1ccc(CN2CCNCC(Cc3cnccn3)C2)cc1 (stereo unspecified)	-8.65
CS(=O)(=O)N1CCC2(CCCN(Cc3ccccn3)C2)C1 (stereo unspecified)	-148
O=C(C[C@@H]1COC[C@H]2CN(Cc3cccnc3)C[C@@H]12)N1CCCC1	-128
Cc1cccc(N2CCc3ncnc(C4CC4)c3CC2)n1	-148
CCn1ncc2c1CN(C(=O)c1cc(C)oc1C)CC2COC (stereo unspecified)	13
c1cc(CN2CCN3C[C@H](Oc4cncnc4)C[C@H]3C2)ccn1	-108
Cc1nc(CN2CCOCC3(CCN(c4cnccn4)CC3)C2)cs1	7.37
Cc1ccc(CN2C[C@H](C(=O)N3CCCCO3)[C@@H]3CCO[C@@H]3C2)o1	9.46
Cc1nc(CN2C[C@@H]3CN(c4ncccn4)C[C@@H]3C2=O)cs1	5.16
COCc1nn(C(C)C)c2c1CCN(Cc1nccs1)C2	8.42
O=C([C@@H]1COC[C@H]2CN(c3ccncn3)C[C@H]21)N1CCCCO1	-132
